According to PMC4839290 (Journal of medicinal chemistry, 2015):
“Also recorded” adds a separate entry of the source. One block for each compound: values may come before it.

What was measured:
human mGlu1 WT receptor [1] = molecular target: T1, human mGlu1 WT receptor (Homo sapiens, UniProt Q13255); assay: Calcium mobilization mGlu1 assay; format: cell-based
[2] = Ex vivo metabolism/stability in rat plasma; format: in vitro ADME; conditions: 10 μM incubation, 37 °C, 4 h, mass spectrometry
Method in brief: (§1)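 Test compound at 10 μM incubation concentration in rat or human plasma at 37 °C. Samples were taken at 0 and 4 h and analysed by mass spectrometry for remaining parent and for metabolites formed.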

[3] = Plasma free fraction, rat plasma; format: in vitro ADME
rat mGlu1 WT receptors = rat mGlu1 WT receptors (Rattus norvegicus, UniProt P23385); assay: Calcium mobilization concentration-response curves on rat mGlu1; format: cell-based
Male C57Bl/6 mice = assay: Behavioral convulsions, modified Racine score; format: in vivo; conditions: for behavioral convulsions (modified Racine score 0–5): 10% Tween 80, monitored 3 h, n = 3
Method in brief: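 Male C57Bl/6 mice (25–30 g) got a single ip dose of test compound (100 mg/kg) or a reference mGlu5 ago-PAM (1 or 3 mg/kg). Behavior was watched continuously for 3 h and convulsions were scored on a modified Racine scale (0–5).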

[4] = Ex vivo metabolism/stability in human plasma; format: in vitro ADME; conditions: 10 μM incubation, 37 °C, 4 h, mass spectrometry
Method in brief: as §1

[5] = Plasma free fraction, human plasma; format: in vitro ADME
[6] = In vitro intrinsic and hepatic clearance, human; format: in vitro ADME
[7] = In vitro intrinsic and hepatic clearance, rat; format: in vitro ADME
human mGlu1 WT receptor [8] = molecular target: T1, human mGlu1 WT receptor; assay: Fold-shift of glutamate concentration-response curve, human mGlu1 WT cells; format: cell-based; conditions: 10 μM compound
Rat iv PK = format: in vivo; conditions: rat iv PK (0.2 mg/kg)
mGlu2 = assay: Standard fold-shift selectivity assay; format: cell-based; conditions: 10 μM compound
[9] = tested on: human mGlu1 mutant receptors (P729T, A683E, Y632H, P1014S); format: cell-based; conditions: noted at compound concentrations above 1 μM
[10] = tested on: CA3 pyramidal cell body layer in a mouse hippocampal slice preparation; assay: Extracellular recording of spontaneous spike
Method in brief: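 Hippocampal slices with extracellular recording from the CA3 pyramidal cell body layer. Frequency of spontaneous activity was tracked before, during and after bath application and washout of test compound (10 μM) or DHPG (50 μM, positive control). Each was compared with baseline by paired t test, n = 6 per treatment.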

hmGlu4 = hmGlu4 (Homo sapiens, UniProt Q14833); assay: Calcium mobilization assay, mGlu4 PAM activity; format: cell-based; conditions: n = 3 in triplicate
Sequence of hmGlu4 (Q14833 33-912): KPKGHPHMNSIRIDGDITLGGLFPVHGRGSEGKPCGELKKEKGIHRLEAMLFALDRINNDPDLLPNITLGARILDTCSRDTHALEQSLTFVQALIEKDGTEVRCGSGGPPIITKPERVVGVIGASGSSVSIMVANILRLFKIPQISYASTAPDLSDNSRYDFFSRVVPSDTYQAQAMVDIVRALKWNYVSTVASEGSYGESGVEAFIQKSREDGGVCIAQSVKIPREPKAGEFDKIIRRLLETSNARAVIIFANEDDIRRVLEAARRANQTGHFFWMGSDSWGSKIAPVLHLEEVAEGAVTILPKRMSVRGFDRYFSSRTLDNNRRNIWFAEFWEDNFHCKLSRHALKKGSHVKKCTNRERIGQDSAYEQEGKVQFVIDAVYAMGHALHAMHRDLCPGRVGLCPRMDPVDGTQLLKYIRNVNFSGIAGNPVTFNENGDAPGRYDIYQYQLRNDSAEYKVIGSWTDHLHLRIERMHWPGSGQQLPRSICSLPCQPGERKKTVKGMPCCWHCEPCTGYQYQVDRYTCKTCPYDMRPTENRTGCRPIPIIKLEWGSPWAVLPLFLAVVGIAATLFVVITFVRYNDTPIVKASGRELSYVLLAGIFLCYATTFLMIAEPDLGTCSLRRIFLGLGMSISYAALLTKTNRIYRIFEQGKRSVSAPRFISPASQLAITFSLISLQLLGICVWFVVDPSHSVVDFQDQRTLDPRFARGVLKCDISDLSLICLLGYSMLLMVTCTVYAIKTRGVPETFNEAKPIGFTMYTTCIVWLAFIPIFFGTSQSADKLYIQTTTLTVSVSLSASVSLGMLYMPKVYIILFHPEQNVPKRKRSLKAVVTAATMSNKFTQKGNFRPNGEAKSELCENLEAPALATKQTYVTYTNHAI

T1 sequence (Q13255 19-1194): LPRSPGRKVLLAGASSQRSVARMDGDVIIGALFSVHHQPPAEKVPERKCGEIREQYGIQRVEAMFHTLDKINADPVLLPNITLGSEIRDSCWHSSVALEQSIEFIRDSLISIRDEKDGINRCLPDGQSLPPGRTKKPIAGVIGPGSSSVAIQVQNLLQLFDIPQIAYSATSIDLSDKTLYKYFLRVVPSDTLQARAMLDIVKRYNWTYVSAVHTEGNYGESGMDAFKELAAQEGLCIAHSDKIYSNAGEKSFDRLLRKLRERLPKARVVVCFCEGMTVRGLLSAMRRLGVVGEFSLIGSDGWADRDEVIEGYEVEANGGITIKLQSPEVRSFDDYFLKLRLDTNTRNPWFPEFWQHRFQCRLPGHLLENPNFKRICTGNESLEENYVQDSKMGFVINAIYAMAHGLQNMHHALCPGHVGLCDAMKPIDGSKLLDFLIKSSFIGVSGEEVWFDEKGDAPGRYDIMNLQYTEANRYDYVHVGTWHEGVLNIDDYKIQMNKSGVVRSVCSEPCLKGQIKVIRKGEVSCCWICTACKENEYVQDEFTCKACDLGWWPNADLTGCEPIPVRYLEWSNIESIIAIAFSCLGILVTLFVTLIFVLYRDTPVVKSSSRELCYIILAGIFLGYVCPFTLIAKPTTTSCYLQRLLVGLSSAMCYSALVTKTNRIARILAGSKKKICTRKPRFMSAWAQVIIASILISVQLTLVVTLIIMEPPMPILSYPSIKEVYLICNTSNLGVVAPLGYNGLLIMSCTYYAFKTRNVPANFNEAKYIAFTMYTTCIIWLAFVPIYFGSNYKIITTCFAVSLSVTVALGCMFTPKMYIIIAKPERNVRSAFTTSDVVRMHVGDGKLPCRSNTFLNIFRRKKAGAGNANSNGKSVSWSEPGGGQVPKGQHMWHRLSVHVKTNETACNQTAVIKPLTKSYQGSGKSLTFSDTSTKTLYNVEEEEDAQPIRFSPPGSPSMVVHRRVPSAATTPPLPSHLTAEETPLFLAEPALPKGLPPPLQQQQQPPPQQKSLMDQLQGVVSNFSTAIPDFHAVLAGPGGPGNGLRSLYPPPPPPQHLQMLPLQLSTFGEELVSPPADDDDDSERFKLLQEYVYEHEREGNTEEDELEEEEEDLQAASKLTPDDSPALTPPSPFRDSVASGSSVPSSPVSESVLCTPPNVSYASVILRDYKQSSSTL
Sequence of rat mGlu1 WT receptors (P23385 19-1199): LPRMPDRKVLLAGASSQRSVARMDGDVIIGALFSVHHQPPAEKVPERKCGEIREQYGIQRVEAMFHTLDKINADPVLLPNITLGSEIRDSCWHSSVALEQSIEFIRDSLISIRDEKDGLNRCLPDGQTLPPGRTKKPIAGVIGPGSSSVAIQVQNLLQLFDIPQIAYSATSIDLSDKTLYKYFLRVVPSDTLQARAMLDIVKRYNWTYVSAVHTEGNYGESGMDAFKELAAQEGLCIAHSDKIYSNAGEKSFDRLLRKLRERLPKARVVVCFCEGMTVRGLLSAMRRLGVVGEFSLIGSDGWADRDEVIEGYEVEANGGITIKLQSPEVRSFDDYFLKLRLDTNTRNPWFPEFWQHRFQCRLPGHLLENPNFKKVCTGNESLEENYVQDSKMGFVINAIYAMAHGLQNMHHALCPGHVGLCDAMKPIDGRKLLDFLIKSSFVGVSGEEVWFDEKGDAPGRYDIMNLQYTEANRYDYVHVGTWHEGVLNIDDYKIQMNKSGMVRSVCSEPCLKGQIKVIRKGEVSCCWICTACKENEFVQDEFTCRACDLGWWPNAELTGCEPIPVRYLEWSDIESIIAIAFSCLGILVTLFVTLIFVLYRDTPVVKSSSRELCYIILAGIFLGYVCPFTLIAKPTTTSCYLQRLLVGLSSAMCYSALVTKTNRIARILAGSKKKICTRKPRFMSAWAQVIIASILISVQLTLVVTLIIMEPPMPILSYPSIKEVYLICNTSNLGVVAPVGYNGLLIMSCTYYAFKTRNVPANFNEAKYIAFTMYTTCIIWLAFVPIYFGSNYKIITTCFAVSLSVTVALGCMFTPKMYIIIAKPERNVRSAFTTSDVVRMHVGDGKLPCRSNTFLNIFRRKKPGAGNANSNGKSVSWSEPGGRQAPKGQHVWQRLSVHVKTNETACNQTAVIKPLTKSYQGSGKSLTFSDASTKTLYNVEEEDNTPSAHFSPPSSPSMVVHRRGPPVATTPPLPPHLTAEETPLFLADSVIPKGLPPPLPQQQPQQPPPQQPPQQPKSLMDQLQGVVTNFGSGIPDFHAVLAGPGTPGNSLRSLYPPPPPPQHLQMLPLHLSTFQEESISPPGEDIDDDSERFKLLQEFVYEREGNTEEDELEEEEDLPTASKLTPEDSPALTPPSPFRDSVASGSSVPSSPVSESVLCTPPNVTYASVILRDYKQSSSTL

mGlu1 PAM activity in words (human mGlu1 WT receptor [1]): inactive
Compound: O=C(Nc1ccc(N2C(=O)c3ccccc3C2=O)c(Cl)c1)c1cc2ccccc2o1 [10m]

parent compound remaining in rat plasma [2]: no parent 17d remains | rat fu plasma [3]: unstable | rat mGlu1 pEC50 (rat mGlu1 WT receptors): 6.95 ± 0.13 | parent compound remaining in human plasma [4]: no parent 17d remains | human fu plasma [5]: unstable | human CLINT [6]: 2.90 mL/min/kg | rat CLHEP [7]: 17.2 mL/min/kg | rat CLINT [7]: 22.8 mL/min/kg
Compound: Cc1ccoc1C(=O)Nc1ccc(N2C(=O)c3ccc(Cl)cc3C2=O)c(Cl)c1 [17d, N-(3-Chloro-4-(5-chloro-1,3-dioxoisoindolin-2-yl)phenyl)-3-methylfuran-2-carboxamide]
behavioral convulsions (modified Racine score 0–5) (Male C57Bl/6 mice; 100 mg/kg ip): no measurable behavioral disturbances at any time point; also recorded: no adverse effects

agonism at the highest concentration (human mGlu1 WT receptor [8]): < 20%
Compound: Cc1ccoc1C(=O)Nc1ccc(N2C(=O)c3ccc(F)cc3C2=O)c(Cl)c1 [17f, N-(3-Chloro-4-(5-fluoro-1,3-dioxoisoindolin-2-yl)phenyl)-3-methylfuran-2-carboxamide]

mGlu1 PAM activity in words (human mGlu1 WT receptor [1]): inactive
Compound: O=C(Nc1ccc(N2C(=O)c3ccccc3C2=O)c(Cl)c1)C1CCCO1 (stereo not drawn) [9n]

mGlu1 PAM activity in words (human mGlu1 WT receptor [1]): inactive
Compound: O=C(Nc1ccc(N2C(=O)c3ccccc3C2=O)c(Cl)c1)c1cnco1 [9d]

mGlu1 PAM activity in words (human mGlu1 WT receptor [1]): inactive
Compound: O=C(Nc1ccc(N2C(=O)c3ccccc3C2=O)c(Cl)c1)c1ncco1 [9e]

human CLINT [6]: 262 mL/min/kg | rat CLHEP [7]: 63.3 mL/min/kg | rat CLINT [7]: 661 mL/min/kg
Compound: O=C(Nc1nc(C(F)(F)F)co1)C1c2ccccc2Oc2ccccc21 [compound 5, reference compound]
behavioral convulsions (modified Racine score 0–5) (Male C57Bl/6 mice; 100 mg/kg ip): no adverse effects

CLp (Rat iv PK): 382 mL/min/kg | clearance (Rat iv PK; rat, plasma, iv, 0.2 mg/kg, CLp): 283 mL/min/kg | rat mGlu1 pEC50 (rat mGlu1 WT receptors): 6.95 ± 0.15 | human fu plasma [5]: unstable | human CLINT [6]: 167 mL/min/kg | rat CLHEP [7]: 59.7 mL/min/kg | rat CLINT [7]: 405 mL/min/kg
Compound: Cc1ccoc1C(=O)Nc1ccc(N2C(=O)c3ccncc3C2=O)c(Cl)c1 [17g, N-(3-Chloro-4-(1,3-dioxo-1,3-dihydro-2H-pyrrolo[3,4-c]-pyridin-2-yl)phenyl)-3-methylfuran-2-carboxamide]
behavioral convulsions (modified Racine score 0–5) (Male C57Bl/6 mice; 100 mg/kg ip): no measurable behavioral disturbances at any time point; also recorded: no adverse effects

human CLHEP [6]: 2.70 mL/min/kg | human CLINT [6]: 3.10 mL/min/kg | rat CLHEP [7]: 52.3 mL/min/kg | rat CLINT [7]: 207 mL/min/kg | hmGlu4 pEC50 (±SEM) (hmGlu4): 5.95 ± 0.16
Compound: Cc1ccoc1C(=O)Nc1ccc(N2C(=O)c3cccc(F)c3C2=O)c(Cl)c1 [17e, N-(3-Chloro-4-(4-fluoro-1,3-dioxoisoindolin-2-yl)phenyl)-3-methylfuran-2-carboxamide]
fold shift of glutamate CRC at mGlu2 (mGlu2): < 2 fold | ago-PAM activity across all four mutants [9]: ≤ 40% | induction of epileptiform activity in CA3 ([10]; 10 μM bath application): did not induce epileptiform activity; also recorded: does not induce epileptiform activity | behavioral convulsions (modified Racine score 0–5) (Male C57Bl/6 mice; 100 mg/kg ip): no measurable behavioral disturbances at any time point; also recorded: no adverse effects

mGlu1 PAM activity in words (human mGlu1 WT receptor [1]): inactive
Compound: O=C(Nc1ccc(N2C(=O)c3ccccc3C2=O)c(Cl)c1)c1cncs1 [9i]

rat fu plasma [3]: unstable | human fu plasma [5]: unstable | human CLINT [6]: 17.2 mL/min/kg | rat CLINT [7]: 39.9 mL/min/kg
Compound: O=C(Nc1ccc(N2C(=O)c3cccc(Cl)c3C2=O)c(Cl)c1)c1ncccc1Cl [compound 8, reference compound]

hmGlu4 pEC50 (±SEM) (hmGlu4): 5.94 ± 0.22
Compound: Cc1ccoc1C(=O)Nc1ccc(N2C(=O)c3cccc(Cl)c3C2=O)c(Cl)c1 [17c, N-(3-Chloro-4-(4-chloro-1,3-dioxoisoindolin-2-yl)phenyl)-3-methylfuran-2-carboxamide]

Compound: C[C@@H](NC(=O)c1ccc(C#Cc2cccc(F)c2)cn1)C(C)(C)O [compound 18, (R)-5-((3-fluorophenyl)ethynyl)-N-(3-hydroxy-3-methylbutan-2-yl)picolinamide, reference compound]
time of peak convulsion responses after administration (Male C57Bl/6 mice; 1 or 3 mg/kg ip): approximately 5 min | behavioral convulsions (modified Racine score 0–5) (Male C57Bl/6 mice; 1 or 3 mg/kg ip): severe, dose-dependent behavioral manifestations of seizure activity; also recorded: Severe, dose-dependent behavioral convulsions

induction of epileptiform activity in CA3 ([10]; 50 μM, positive control): induced marked epileptiform activity
Compound: N[C@H](C(=O)O)c1cc(O)cc(O)c1 [DHPG, S-3,5-dihydroxyphe-nylglycine, reference compound]

mGlu1 PAM activity in words (human mGlu1 WT receptor [1]): inactive
Compound: O=C(Nc1ccc(N2C(=O)c3ccccc3C2=O)c(Cl)c1)c1coc2ccccc12 [10n]
